Compound activity deposited in PubChem BioAssay by Sanford-Burnham Center for Chemical Genomics.
MT1-MMP act inh: inhibitors of human MT1-MMP activation; HT1080 RFP-PRO-GFP cells, GFP/RFP ratio fluorescence, overnight; percent of plate control window, DMSO zero; actives 0.061% (n = 360,000); GFP/RFP ratio change, % at 20 µM; AID 651647; P50281;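 active = GFP/RFP ratio change of at least 30% with cell ATP level not reduced by more than half and red fluorescence within 50% of control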
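Assay system: RFP-PRO-GFP reporter HT1080 cells; read-out basis: GFP/RFP fluorescence ratio; benchmarks: DMSO wells and RFP-L50D-GFP cells; doses: 20 µM single dose, 1% DMSO; schedule: overnight cell settling, then overnight compound exposure, 37 °C, 5% CO2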
iPSC survival up: hiPSC single-cell survival enhancement. ATPlite luminescence; 100% = ROCK inhibitor wells, 0% = DMSO. survival enhancement, % at 20 µM. actives 0.044% (n = 360,000). AID 602274; in the data active = survival enhancement above about 18%;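 also: cells exposed to compounds for 16 hours before the ATP read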
SKN-1 inh: C. elegans SKN-1 inhibition | C. elegans VP596 Pgst-4::GFP/RFP ratio, acrylamide-induced, 24 h | actives 0.49% (n = 360,000) | inhibition, % at 21.8 µM;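 active = interference check ratio from 0.5 to 1.5 plus GFP to RFP signal ratio inhibition reaching or exceeding a fixed threshold, cut at about 30% in these data, passing the limit was not always enough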
CendR NRP1 mod: NRP-1/CendR interaction modulation; O14786; FAM-RPARPAR peptide binding to NRP-1, fluorescence polarization; inhibition, % at 25 µM; actives 0.85% (n = 360,000);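 active = inhibition or corrected inhibition above about 18%, plus a signal ratio from 0.5 to 1.5, limit read from the data, passing the limit was not always enough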
Target sequence (O14786 whole entry, looked up): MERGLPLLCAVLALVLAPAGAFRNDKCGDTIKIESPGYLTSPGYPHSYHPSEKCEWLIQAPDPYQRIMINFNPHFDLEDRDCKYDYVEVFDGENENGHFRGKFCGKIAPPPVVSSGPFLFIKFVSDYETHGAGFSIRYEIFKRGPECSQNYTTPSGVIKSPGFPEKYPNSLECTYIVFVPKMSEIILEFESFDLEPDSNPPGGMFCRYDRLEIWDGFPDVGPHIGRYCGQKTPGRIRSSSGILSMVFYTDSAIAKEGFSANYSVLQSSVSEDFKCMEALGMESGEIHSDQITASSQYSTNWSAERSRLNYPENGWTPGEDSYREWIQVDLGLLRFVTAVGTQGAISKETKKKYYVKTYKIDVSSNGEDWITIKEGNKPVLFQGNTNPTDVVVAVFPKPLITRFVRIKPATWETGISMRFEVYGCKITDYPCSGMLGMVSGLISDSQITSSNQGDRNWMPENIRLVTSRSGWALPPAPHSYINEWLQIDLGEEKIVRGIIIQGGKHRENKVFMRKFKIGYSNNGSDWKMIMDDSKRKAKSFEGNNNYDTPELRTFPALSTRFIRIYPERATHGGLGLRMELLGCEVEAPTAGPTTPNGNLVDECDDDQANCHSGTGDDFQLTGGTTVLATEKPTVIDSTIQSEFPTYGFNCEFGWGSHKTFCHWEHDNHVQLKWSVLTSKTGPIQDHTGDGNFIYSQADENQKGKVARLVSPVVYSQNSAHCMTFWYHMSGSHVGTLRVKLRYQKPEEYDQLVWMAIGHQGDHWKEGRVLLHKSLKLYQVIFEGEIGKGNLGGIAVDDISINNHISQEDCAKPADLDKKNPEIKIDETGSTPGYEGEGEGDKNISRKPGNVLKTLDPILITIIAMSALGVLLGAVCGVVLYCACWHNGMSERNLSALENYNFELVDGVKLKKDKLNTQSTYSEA
An asterisk follows results filed as active; . = not tested or not shown. Only some compounds are listed: those with a hit (about 1.4% of all), similar ones and a draw of the others.

SMILES | MT1-MMP act inh | iPSC survival up | SKN-1 inh | CendR NRP1 mod
NC(=O)C1CCN(C(=O)c2cc(-c3ccccc3Cl)nc3ccccc23)CC1 | 1 | -3 | 8 | 9
CC(C)Cc1nnc(NC(=O)CCC(=O)N2CCCCC2)s1 | -2 | 0 | -3 | 18*
O=S1(=O)CCC(NC(=S)SCCOc2ccccc2)C1 (stereo not drawn) | 2 | -3 | 7 | -2
Cn1c(SCC(=O)N2CCc3ccccc3C2)nnc1-c1cccs1 | 2 | -2 | -6 | 12
COc1ccc(NC(=O)Nc2ccc(Br)cn2)cc1 | -1 | -1 | -5 | 24*
Cc1ccc(-n2c(C)cc(C)c(C#N)c2=O)cc1C | 1 | -1 | 8 | 30*
c1cncc(-c2nc(-c3cccs3)cs2)c1 | 0 | -1 | -8 | 4
COC(=O)c1c2c(nc3ccccc13)CCC2 | -7 | -3 | 41* | 6
CCCCOc1ccc(S(=O)(=O)N2CCCCCC2)cc1 | 0 | 0 | 12 | 9
O=C(O)c1ccccc1C(=O)Nc1ccc(Oc2ccccc2)cc1 | 0 | -1 | 8 | -12
CC(C)(C)c1ccc(S(=O)(=O)N2CCCC2C(=O)N2CCOCC2)cc1 (stereo not drawn) | 0 | 1 | 10 | -5
Clc1ccc(-c2csc(N/N=C/c3ccco3)n2)cc1 | 0 | 1 | 91* | 5
Cc1ccc(S(=O)(=O)c2ccc([N+](=O)[O-])cn2)cc1 | 1 | 1 | 6 | 6
c1ccc(Oc2cc(-c3ccccc3)ncn2)cc1 | 5 | 3 | 50* | 13
CN(c1ccccc1)S(=O)(=O)c1cccc(NC(=O)CSc2nncn2C)c1 | -1 | 5 | 2 | 24*
Nc1nc(SCCN2C(=O)c3ccccc3C2=O)n[nH]1 | -6 | 0 | -3 | 13
CCN(CC)C(=O)c1[nH]cnc1C(=O)Nc1ccc(Cl)cc1 | 1 | 4 | 1 | 10
CN(C)/C=C/c1c([N+](=O)[O-])c2ccc(O)cc2n1-c1ccccc1 | -15 | 0 | 7 | 33*
CCCn1c(CCNC(=O)c2cccs2)nc2ccccc21 | -2 | -1 | -4 | -9
Cn1c(=O)c2[nH]c(N3CCOCC3)nc2n(-c2ccccc2)c1=O | 2 | -1 | 5 | 6
Cc1ccc(C(=O)COC(=O)CN2C(=O)C3C4CCC(C4)C3C2=O)cc1C (stereo not drawn) | -2 | 0 | -6 | 24*
CCOc1ccc(NC(=O)NNC(=O)c2ccc3ccccc3c2O)cc1 | -1 | 0 | -6 | 26*
O=C(Nc1ccc(-c2ccc(N3CCCCC3)nn2)cc1)c1ccco1 | 2 | 0 | 15 | 0
CSc1ccccc1NC(=O)CSc1n[nH]c(C)c1[N+](=O)[O-] | 0 | -1 | 5 | 27*
CSc1nccc(N2CCN(c3ccc(F)cc3)CC2)n1 | 1 | 4 | 2 | -8
SMILES | MT1-MMP act inh | iPSC survival up | SKN-1 inh | CendR NRP1 mod
Brc1cc(Br)c2nc(-c3cccs3)ccc2c1 | -8 | -1 | 58* | 4
Cc1ccc(-c2nn(-c3ccccc3)cc2CSC(=N)N)cc1 | -3 | -4 | 43* | 12
Cc1ccc(S(=O)(=O)CC(=O)NCc2ccccc2)cc1 | -4 | 0 | 14 | -6
Cc1ccc(S(=O)(=O)Nc2c(C)n(C)n(-c3ccccc3)c2=O)cc1C(=O)OC(C)C(=O)c1ccccc1 (stereo not drawn) | 0 | 0 | -16 | 2
CC1(c2ccc(Cl)cc2)NC(=O)N(CN2CCOCC2)C1=O (stereo not drawn) | 3 | -1 | 37* | 6
Cn1cccc1C(=O)N1CCN(S(=O)(=O)c2ccccc2)CC1 | -2 | 0 | 5 | 14
CC(C)(C)NC(=O)C(c1ccncc1)N(C(=O)c1csnn1)c1cccc2ccccc12 (stereo not drawn) | -1 | 0 | -7 | -8
COCCNC(=O)C(c1ccc(C)o1)N(Cc1ccc(OC)cc1)C(=O)Cn1nnc2ccccc21 (stereo not drawn) | -2 | -2 | 35* | 2
Cc1onc(-c2c(F)cccc2Cl)c1C(=O)Nc1nc2ccccc2[nH]1 | 4 | 8 | 42* | -6
CN(Cc1ccc(F)cc1)C(=O)c1cccc(OC2CCN(C3CCCC3)CC2)c1 | -5 | 0 | -2 | 26*
COc1cccc(OCCSc2nc(C)c(Cc3ccccc3)c(=O)[nH]2)c1 | 1 | 0 | 0 | 14
CCOC(=O)C1=C(COC(=O)c2ccc(Cl)cc2[N+](=O)[O-])NC(=O)NC1C (stereo not drawn) | -3 | 0 | 34* | 4
O=C(NCc1ccco1)c1ccc(Cn2c(=O)c3ccccc3n(Cc3cccc(F)c3)c2=O)cc1 | 2 | 3 | -7 | 13
O=C(C[C@H]1CC[C@H]2[C@@H](COC[C@@H](O)CN2S(=O)(=O)c2ccccc2)O1)N[C@@H]1CCN(Cc2ccccc2)C1 | 2 | . | 5 | 11
COc1ccc(N=C2C(=Nc3ccc(OC)cc3)N(c3ccc(N(C)C)cc3)C(=S)N2c2ccc(OC)cc2)cc1 | 15 | -1 | -6 | 26*
Cc1cccc(-n2c(C)nc3c(cnn3-c3ccc(F)cc3)c2=O)c1 | 7 | 2 | 5 | -7
CN(C(=O)COC(=O)c1ccccc1SCC(=O)N1CCCC1)C1CCS(=O)(=O)C1 (stereo not drawn) | -1 | 0 | 15 | 20*
O=C(CSc1cccc2cccnc12)N/N=C/c1ccc(F)cc1 | 0 | 0 | -8 | 36*
Oc1ccc(Cl)cc1N=Nc1ccccc1 | 1 | -1 | 7 | 14
CCn1c(CSc2nc3ccccc3s2)nnc1SCC(=O)c1ccc2c(c1)OCCO2 | -2 | 1 | 2 | -6
COc1ccc(C)cc1NC(=O)NNC(=O)c1ccoc1C | -5 | 1 | 9 | -8
CC1(c2nnc(-c3ccc(Cl)cc3)o2)CC(c2c(Cl)cccc2Cl)=NO1 (stereo not drawn) | 0 | 0 | 6 | 7
CCCCOCCCNC(=O)C[C@@H]1C[C@@]2(C(=O)OC)CC(C)(C)CC=C2N(Cc2cccc3ccccc23)C1=O | -8 | . | -8 | 2
CN1CCN(c2ccc(NC(=O)c3ccc(Oc4ccccc4)cc3)cc2)CC1 | 5 | 0 | 37* | -23
Clc1ccsc1-c1csc(-c2cccnc2)n1 | 1 | -1 | 42* | 12
CN(Cc1ccc(Br)cc1)C(=O)CCN1C(=O)c2cccc([N+](=O)[O-])c2C1=O | -1 | 0 | 14 | 9
O=C(CSc1nnc(-c2ccccc2F)n1CCc1ccccc1)Nc1ccc2[nH]c(=O)[nH]c2c1 | -3 | 5 | 2 | 2
O=C(c1cc(COc2c(F)cccc2F)on1)N1CCC(c2ccncc2)CC1 | -9 | 0 | -7 | -7
O=C(NCc1ccc(Cl)cc1)c1ccc(-c2ccc(F)c(F)c2)c2ccoc12 | 2 | 2 | 36* | 5
